Experimental data published in ChEMBL document CHEMBL1148481, “Linker length modulates DNA cross-linking reactivity and cytotoxic potency of C8/C8' ether-linked C2-exo-unsaturated pyrrolo[2,1-c][1,4]benzodiazepine (PBD) dimers” (J Med Chem, 2004).

Legend:
Nucleic Acid [1] = assay: Thermal stabilization of duplex form of calf thymus DNA after incubation for 4 hours; format: functional; details: Bos taurus
Summary of the method: (§1)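 UV melting of calf thymus DNA (100 μM phosphate, 50 μM bp) with ligand at 20 μM (ligand:DNA 1:5) in pH 7.00 buffer (10 mM sodium phosphate, 1 mM EDTA), ≤0.6% v/v MeOH with correction. Samples were preincubated at 37 °C for the stated time, heated at 1 °C/min over 45–98 °C and monitored at 260 nm. ΔTm is the midpoint shift versus free DNA, from at least three determinations.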

K562 [2] = assay: Inhibitory concentration against human K562 leukemia cells following incubation for 1 hour; format: functional, cell-based; details: K562, 1 h
Summary of the method: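 K562 cells in RPMI 1640 with 10% FCS and 2 mM glutamine were exposed to drug for 1 h at 37 °C in the dark, then washed. They were plated at 10⁴ cells/well (8 wells per sample) and grown 4 days. MTT was added for 5 h, formazan dissolved in DMSO, and OD read at 550 nm. IC50 is the dose reducing OD to 50% of control.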

Nucleic Acid [3] = assay: Thermal stabilization of duplex form of calf thymus DNA after incubation for 18 hours; format: functional; details: Bos taurus; summary of the method: as §1
Nucleic Acid [4] = assay: Compound dose required to induce 50 percent cross linking in naked plasmid pBR322 DNA following incubation with agent for 2 hours at 37 degree C; format: functional
Summary of the method: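 Denatured at 90 °C for 2.5 min in 30% DMSO and run on 0.8% agarose, 40 V, 14–16 h. Autoradiography and laser densitometry of double- vs single-stranded bands gave dose–response curves; mean of ≥3 experiments.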

Nucleic Acid [5] = assay: Thermal stabilization of duplex form of calf thymus DNA after incubation for 0 hours; format: functional; details: Bos taurus; summary of the method: as §1
K562 [6] = assay: Dose required to induce 50 percent decrease in tail moment of the DNA of K562 cells following a 1 hour treatment; format: functional, Homo sapiens
Summary of the method: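 Alkaline Comet assay in K562 cells after 1 h drug exposure, done on ice in subdued light. Cells were irradiated (10 Gy), embedded in agarose, lysed 1 h at pH 10.5, held in alkali 45 min and electrophoresed 25 min at pH 12.5. Slides were propidium iodide stained; 25 cells per duplicate slide. Value is the dose giving 50% decrease in tail moment relative to irradiated controls.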

[7] = Compound was tested for inhibition of restriction endonuclease BamH1 enzyme at a concentration of 17.5 uM;Inhibited
Summary of the method: (§2)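 BamHI protection assay: a 512-bp PvuII plasmid fragment with a single BamHI site (500 ng) was incubated with the PBD (methanol stock 10 mM) for 16 h at 37 °C. It was then digested with BamHI (10 units) for 1 h at 37 °C. Cut and uncut DNA were resolved on a 1% agarose TBE gel, stained with ethidium bromide, and the cut fraction was quantified versus dose.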

[8] = Compound was tested for inhibition of restriction endonuclease BamH1 enzyme at a concentration of 25 uM;Inhibited; summary of the method: as §2
[9] = Compound was tested for percentage inhibition of restriction endonuclease BamH1 enzyme at a concentration of 25 uM;Inhibited
A498 = assay: Compound was tested for 50% growth inhibition against human renal cancer A498 cell line; format: functional
SF-539 = assay: Compound was tested for 50% growth inhibition against human CNS cancer SF-539 cell line; format: functional
U-251 = assay: Compound was tested for 50% growth inhibition against human CNS cancer U251 cell line; format: functional
ACHN = assay: Compound was tested for 50% growth inhibition against human renal cancer ACHN cell line; format: functional
UO-31 = assay: Compound was tested for 50% growth inhibition against human renal cancer UO-31 cell line; format: functional
MDA-N = assay: Compound was tested for 50% growth inhibition against human breast cancer MDA-N cell line; format: functional
BT-549 = assay: Compound was tested for 50% growth inhibition against human breast cancer BT-549 cell line; format: functional
HCT-15 = assay: Compound was tested for 50% growth inhibition against human colon cancer HCT-15 cell line; format: functional
Malme-3M = assay: Compound was tested for 50% growth inhibition against human melanoma MALME-3M cell line; format: functional
786-0 = assay: Compound was tested for 50% growth inhibition against human renal cancer 786-0 cell line; format: functional
HCC 2998 = assay: Compound was tested for 50% growth inhibition against human colon cancer HCC2998 cell line; format: functional
SK-MEL-5 = assay: Compound was tested for 50% growth inhibition against human melanoma SK-MEL-5 cell line; format: functional
LOX IMVI = assay: Compound was tested for 50% growth inhibition against human melanoma LOXIMVI cell line; format: functional
PC-3 = assay: Compound was tested for 50% growth inhibition against human prostate cancer PC-3 cell line; format: functional
Hs-578T = assay: Compound was tested for 50% growth inhibition against human breast cancer HS 578T cell line; format: functional
EKVX = assay: Compound was tested for 50% growth inhibition against human non-small cell lung cancer EKVX cell line; format: functional
SK-OV-3 = assay: Compound was tested for 50% growth inhibition against human ovarian cancer SK-OV-3 cell line; format: functional
NCI-H322M = assay: Compound was tested for 50% growth inhibition against human non-small cell lung cancer NCI-H322M cell line; format: functional
SF-268 = assay: Compound was tested for 50% growth inhibition against human CNS cancer SF-268 cell line; format: functional
HL-60 = assay: Compound was tested for 50% growth inhibition against human leukemia […] cell line; format: functional
MDA-MB-231 = assay: Compound was tested for 50% growth inhibition against human breast cancer MDA-MB-231/ATCC cell line; format: functional
NCI/ADR-RES = assay: Compound was tested for 50% growth inhibition against human breast cancer NCI/ADR-RES cell line; format: functional
HOP-92 = assay: Compound was tested for 50% growth inhibition against human non-small cell lung cancer […] cell line; format: functional
NCI-H23 = assay: Compound was tested for 50% growth inhibition against human non-small cell lung cancer NCI-H23 cell line; format: functional
SNB-19 = assay: Compound was tested for 50% growth inhibition against human CNS cancer SNB-19 cell line; format: functional
SW-620 = assay: Compound was tested for 50% growth inhibition against human colon cancer SW 620 cell line; format: functional
HT-29 = assay: Compound was tested for 50% growth inhibition against human colon cancer HT-29 cell line; format: functional
UACC-257 = assay: Compound was tested for 50% growth inhibition against human melanoma UACC-257 cell line; format: functional
OVCAR-5 = assay: Compound was tested for 50% growth inhibition against human ovarian cancer OVCAR-5 cell line; format: functional
HCT-116 = assay: Compound was tested for 50% growth inhibition against human colon cancer HCT116 cell line; format: functional
NCI-H226 = assay: Compound was tested for 50% growth inhibition against human non-small cell lung cancer NCI-H226 cell line; format: functional
MOLT-4 = assay: Compound was tested for 50% growth inhibition against human leukemia MOLT-4 cell line; format: functional
CAKI-1 = assay: Compound was tested for 50% growth inhibition against human renal cancer CAKI-1 cell line; format: functional
RPMI-8226 = assay: Compound was tested for 50% growth inhibition against human leukemia RPMI-8226 cell line; format: functional
SF-295 = assay: Compound was tested for 50% growth inhibition against human CNS cancer SF-295 cell line; format: functional
M14 = assay: Compound was tested for 50% growth inhibition against human melanoma M14 cell line; format: functional
SK-MEL-28 = assay: Compound was tested for 50% growth inhibition against human melanoma SK-MEL-28 cell line; format: functional
IGROV-1 = assay: Compound was tested for 50% growth inhibition against human ovarian cancer IGROVI cell line; format: functional
DU-145 = assay: Compound was tested for 50% growth inhibition against human prostate cancer DU-145 cell line; format: functional
HOP-62 = assay: Compound was tested for 50% growth inhibition against human non-small cell lung cancer HOP-62 cell line; format: functional
TK-10 = assay: Compound was tested for 50% growth inhibition against human renal cancer TK-10 cell line; format: functional
NCI-H460 = assay: Compound was tested for 50% growth inhibition against human non-small cell lung cancer NCI-H460 cell line; format: functional
MCF7 = assay: Compound was tested for 50% growth inhibition against human breast cancer MCF-7 cell line; format: functional
SN12C = assay: Compound was tested for 50% growth inhibition against human renal cancer […] cell line; format: functional
OVCAR-8 = assay: Compound was tested for 50% growth inhibition against human ovarian cancer OVCAR-8 cell line; format: functional
[10] = Compound was tested for inhibition of restriction endonuclease BamH1 enzyme at a concentration of 10 uM;Inhibited; summary of the method: as §2
OVCAR-3 = assay: Compound was tested for 50% growth inhibition against human ovarian cancer OVCAR-3 cell line; format: functional
KM12 = assay: Compound was tested for 50% growth inhibition against human colon cancer KM12 cell line; format: functional
COLO 205 = assay: Compound was tested for 50% growth inhibition against human colon cancer COLO 205 cell line; format: functional
A549 = assay: Compound was tested for 50% growth inhibition against human non-small cell lung cancer A549/ATCC cell line; format: functional
CCRF-CEM = assay: Compound was tested for 50% growth inhibition against human leukemia CCRF-CEM cell line; format: functional
T47D = assay: Compound was tested for 50% growth inhibition against human breast cancer T-47D cell line; format: functional
SR = assay: Compound was tested for 50% growth inhibition against human leukemia SR cell line; format: functional

C=C1C[C@H]2C=Nc3cc(OCCCOc4cc5c(cc4OC)C(=O)N4CC(=C)C[C@H]4C=N5)c(OC)cc3C(=O)N2C1 [SJG-136]
ΔTm (Nucleic Acid [1]): 31.9 °C | IC50 (K562 [2]): 43 nM | ΔTm (Nucleic Acid [3]): 33.6 °C | C50 (Nucleic Acid [4]): 0.045 µM | ΔTm (Nucleic Acid [5]): 25.7 °C | C50 (K562 [6]): 0.03 µM | Activity [7]: Inhibited

COc1cc2c(cc1OCCCCCOc1cc3c(cc1OC)C(=O)N1CCC[C@H]1C=N3)N=C[C@@H]1CCCN1C2=O
ΔTm (Nucleic Acid [1]): 5.9 °C | IC50 (K562 [2]): 500 nM | ΔTm (Nucleic Acid [3]): 9.4 °C | C50 (Nucleic Acid [4]): 0.07 µM | ΔTm (Nucleic Acid [5]): 3.3 °C

COc1cc2c(cc1OCCCOc1cc3c(cc1OC)C(=O)N1CCC[C@H]1C=N3)N=C[C@@H]1CCCN1C2=O [DSB-120]
ΔTm (Nucleic Acid [1]): 13.1 °C | IC50 (K562 [2]): 200 nM | ΔTm (Nucleic Acid [3]): 15.1 °C | C50 (Nucleic Acid [4]): 0.055 µM | Activity [8]: Inhibited | ΔTm (Nucleic Acid [5]): 10.2 °C

Cc1ccc2c(c1O)NC(O)C1CC(/C=C/C(N)=O)=CN1C2=O (stereo unspecified)
inhibition [9]: 12%

C=C1C[C@H]2C=Nc3cc(OCCCCCOc4cc5c(cc4OC)C(=O)N4CC(=C)C[C@H]4C=N5)c(OC)cc3C(=O)N2C1
GI50 (A498): 0.224 nM | GI50 (SF-539): 0.0363 nM | GI50 (U-251): 0.0427 nM | GI50 (ACHN): 0.0251 nM | GI50 (UO-31): 0.251 nM | ΔTm (Nucleic Acid [1]): 25.5 °C | GI50 (MDA-N): 0.209 nM | GI50 (BT-549): 0.162 nM | GI50 (HCT-15): 1.74 nM | GI50 (Malme-3M): 0.162 nM | GI50 (786-0): 0.0977 nM | GI50 (HCC 2998): 0.186 nM | GI50 (SK-MEL-5): 0.245 nM | GI50 (LOX IMVI): 0.0549 nM | GI50 (PC-3): 0.617 nM | GI50 (Hs-578T): 0.302 nM | GI50 (EKVX): 1.58 nM | GI50 (SK-OV-3): 0.162 nM | GI50 (NCI-H322M): 0.468 nM | IC50 (K562 [2]): < 1 nM | GI50 (SF-268): 0.0501 nM | GI50 (HL-60): 0.0148 nM | GI50 (MDA-MB-231): 0.371 nM | GI50 (NCI/ADR-RES): 7.94 nM | GI50 (HOP-92): 0.112 nM | GI50 (NCI-H23): 0.0832 nM | GI50 (SNB-19): 0.105 nM | ΔTm (Nucleic Acid [3]): 25.8 °C | GI50 (SW-620): 0.288 nM | GI50 (HT-29): 0.224 nM | GI50 (UACC-257): 0.525 nM | GI50 (OVCAR-5): 0.309 nM | GI50 (HCT-116): 0.174 nM | GI50 (NCI-H226): 0.162 nM | GI50 (MOLT-4): 0.012 nM | GI50 (CAKI-1): 0.178 nM | GI50 (RPMI-8226): 0.186 nM | GI50 (SF-295): 0.038 nM | GI50 (M14): 0.141 nM | C50 (Nucleic Acid [4]): 0.004 µM | GI50 (SK-MEL-28): 0.219 nM | GI50 (IGROV-1): 0.0049 nM | GI50 (DU-145): 0.049 nM | GI50 (HOP-62): 0.117 nM | GI50 (TK-10): 0.295 nM | GI50 (NCI-H460): 0.0955 nM | GI50 (MCF7): 0.0933 nM | GI50 (SN12C): 0.0269 nM | ΔTm (Nucleic Acid [5]): 24.9 °C | GI50 (OVCAR-8): 0.195 nM | Activity [10]: Inhibited | GI50 (OVCAR-3): 0.2 nM | GI50 (KM12): 0.245 nM | GI50 (COLO 205): 0.166 nM | GI50 (A549): 0.123 nM | C50 (K562 [6]): 0.009 µM | GI50 (CCRF-CEM): 0.00646 nM | GI50 (T47D): 0.0199 nM | GI50 (SR): < 0.001 nM

C/C=C1\C[C@H]2C=Nc3cc(O)c(OC)cc3C(=O)N2C1
ΔTm (Nucleic Acid [1]): 2.4 °C | ΔTm (Nucleic Acid [3]): 2.6 °C | ΔTm (Nucleic Acid [5]): 1 °C
